Laboratory results reported in ChEMBL document CHEMBL2069218, “Water-soluble pyrazolo[4,3-e][1,2,4]triazolo[1,5-c]pyrimidines as human A₃ adenosine receptor antagonists” (J Med Chem, 2012).
pIC50, pKi: −log10 of the molar value.

Assays:
Adenosine receptor A1 = target: T1, Adenosine receptor A1 (Homo sapiens, UniProt P30542); test: Displacement of [3H]DPCPX from human adenosine A1 receptor expressed in CHO cells after 120 mins by scintillation counter; type: cell-based
T1 sequence (P30542 whole entry): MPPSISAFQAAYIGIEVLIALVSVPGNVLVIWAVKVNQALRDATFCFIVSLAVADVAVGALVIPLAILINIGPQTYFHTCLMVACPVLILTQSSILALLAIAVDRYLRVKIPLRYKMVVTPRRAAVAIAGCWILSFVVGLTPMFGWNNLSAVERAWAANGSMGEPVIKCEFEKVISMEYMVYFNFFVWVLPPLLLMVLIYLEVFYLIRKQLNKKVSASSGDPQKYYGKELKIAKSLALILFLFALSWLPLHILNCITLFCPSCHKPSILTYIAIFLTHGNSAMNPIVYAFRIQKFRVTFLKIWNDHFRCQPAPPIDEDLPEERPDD
Summary of the method: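 Membranes from CHO cells expressing human A1 (50 μg protein), in 50 mM Tris-HCl pH 7.4, pretreated with adenosine deaminase 2 IU/mL. [³H]DPCPX 1 nM, 6–8 test concentrations, 120 min at 25 °C. Nonspecific binding with 1 μM DPCPX. GF/B filtration. Ki by Cheng–Prusoff.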

Adenosine receptor A2a = Adenosine receptor A2a (Homo sapiens, UniProt P29274); test: Displacement of [3H]ZM241385 from human adenosine A2A receptor expressed in CHO cells after 60 mins by scintillation counter; type: cell-based
Chain of Adenosine receptor A2a (P29274 whole entry): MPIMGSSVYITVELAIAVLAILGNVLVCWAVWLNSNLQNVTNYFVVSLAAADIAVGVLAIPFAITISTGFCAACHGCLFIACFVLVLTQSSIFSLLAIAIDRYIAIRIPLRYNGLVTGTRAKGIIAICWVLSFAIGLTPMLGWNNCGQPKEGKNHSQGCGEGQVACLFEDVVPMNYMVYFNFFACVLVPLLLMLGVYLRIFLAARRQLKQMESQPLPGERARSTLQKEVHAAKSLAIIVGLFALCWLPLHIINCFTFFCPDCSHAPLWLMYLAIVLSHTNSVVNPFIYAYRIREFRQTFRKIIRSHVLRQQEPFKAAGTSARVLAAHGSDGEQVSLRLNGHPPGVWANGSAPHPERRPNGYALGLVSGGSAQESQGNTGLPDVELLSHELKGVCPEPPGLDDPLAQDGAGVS
Summary of the method: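 Membranes from CHO cells expressing human A2A (50 μg protein), in 50 mM Tris-HCl, 10 mM MgCl2, pH 7.4, adenosine deaminase pretreated. [³H]ZM241385 2 nM, 6–8 concentrations, 60 min at 4 °C. Nonspecific binding with 1 μM ZM241385. Filtration, scintillation counting. Ki by Cheng–Prusoff. 3–4 experiments in duplicate.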

Adenosine receptor A3 [1] = target: T2, Adenosine receptor A3 (Homo sapiens, UniProt P0DMS8); test: Displacement of [3H]MRE-3008-F20 from human adenosine A3 receptor expressed in CHO cells after 120 mins by scintillation counter; type: cell-based
T2 sequence (P0DMS8 whole entry): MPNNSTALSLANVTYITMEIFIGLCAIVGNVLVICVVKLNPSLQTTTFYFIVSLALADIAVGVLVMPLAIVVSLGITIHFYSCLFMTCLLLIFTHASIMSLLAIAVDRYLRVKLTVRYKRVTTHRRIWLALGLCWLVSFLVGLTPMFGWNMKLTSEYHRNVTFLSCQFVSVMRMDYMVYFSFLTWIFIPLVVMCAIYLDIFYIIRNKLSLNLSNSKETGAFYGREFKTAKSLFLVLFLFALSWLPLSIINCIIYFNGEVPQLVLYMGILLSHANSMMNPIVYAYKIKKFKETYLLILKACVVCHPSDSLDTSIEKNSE

Adenosine receptor A2b = target: T3, Adenosine receptor A2b (Homo sapiens, UniProt P29275); test: Antagonist activity at human adenosine A2B receptor expressed in CHO cells assessed as inhibition of NECA-induced cAMP production; type: functional, cell-based
T3 sequence (P29275 whole entry): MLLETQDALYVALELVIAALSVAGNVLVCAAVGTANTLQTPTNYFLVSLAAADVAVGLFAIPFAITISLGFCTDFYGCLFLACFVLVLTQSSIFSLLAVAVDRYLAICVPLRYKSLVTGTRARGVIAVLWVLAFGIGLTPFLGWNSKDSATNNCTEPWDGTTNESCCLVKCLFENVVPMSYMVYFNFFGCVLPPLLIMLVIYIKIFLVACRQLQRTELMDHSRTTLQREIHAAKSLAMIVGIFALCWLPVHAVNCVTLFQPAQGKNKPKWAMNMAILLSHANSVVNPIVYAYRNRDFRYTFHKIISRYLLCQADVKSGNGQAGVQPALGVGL
Summary of the method: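 Intact CHO cells (1 × 10⁶/assay) expressing human A2B, in buffer pH 7.4 with 2 IU/mL adenosine deaminase and Ro 20-1724. Preincubated 10 min at 37 °C. NECA 100 nM stimulus. Stopped with cold 6% TCA, ether-extracted, cAMP measured by competition protein binding with [³H]cAMP. IC50 from sigmoid nonlinear regression.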

Adenosine receptor A3 [2] = target: T2, Adenosine receptor A3; test: Antagonist activity at human adenosine A3 receptor expressed in CHO cells assessed as forskolin/C1-IB-MECA-induced inhibition of cAMP production; type: functional, cell-based
Summary of the method: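 Intact CHO cells (1 × 10⁶/assay) expressing human A3, in buffer pH 7.4 with 2 IU/mL adenosine deaminase and Ro 20-1724. Preincubated 10 min at 37 °C. Forskolin 1 μM with Cl-IB-MECA 100 nM. Stopped with cold 6% TCA, cAMP measured by [³H]cAMP competition protein binding. IC50 by sigmoid nonlinear regression.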

[3] = target: Adenosine receptors; A1 & A3 (Homo sapiens) (UniProt P30542+P0DMS8); test: Selectivity ratio of Ki for human adenosine A1 receptor to Ki for human adenosine A3 receptor
[4] = Solubility of the compound in water at pH 7.4; type: physicochemical
Summary of the method: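 Hydrochloride salts, solubility measured in phosphate-buffered saline at pH 7.4.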

pKi (Adenosine receptor A1) | pKi (Adenosine receptor A2a) | pKi (Adenosine receptor A3 [1]) | pIC50 (Adenosine receptor A2b) | pIC50 (Adenosine receptor A3 [2]) | Ratio Ki [3] | solubility [4] | SMILES
6.43 | < 5.30 | 7.91 | < 5.30 | 7.38 |  |  | Cn1cc2c(nc(NC(=O)NC3CCN(Cc4ccc([N+](=O)[O-])cc4)CC3)n3nc(-c4ccco4)nc23)n1
6.78 | 5.65 | 7.93 | < 5.30 | 7.40 | 14 |  | Cn1cc2c(nc(NC(=O)NC3CCN(Cc4ccc(C#N)cc4)CC3)n3nc(-c4ccco4)nc23)n1
5.88 | < 5.30 | 7.36 | < 5.30 | 6.74 |  |  | Cn1cc2c(nc(NC(=O)NC3CCN(Cc4cccnc4)CC3)n3nc(-c4ccco4)nc23)n1
 |  |  |  |  |  | < 100 µg/mL | Cl.Cn1cc2c(nc(NC(=O)Nc3ccncc3)n3nc(-c4ccco4)nc23)n1
 |  |  |  |  |  | 15000 µg/mL | CN1CCC(NC(=O)Nc2nc3nn(C)cc3c3nc(-c4ccco4)nn23)CC1.Cl
6.46 | 5.96 | 7.91 | < 5.30 | 7.39 |  |  | CCOC(=O)CN1CCC(NC(=O)Nc2nc3nn(C)cc3c3nc(-c4ccco4)nn23)CC1
5.83 | < 5.30 | 7.86 | < 5.30 | 7.30 | 107 |  | Cc1ccc(CN2CCC(NC(=O)Nc3nc4nn(C)cc4c4nc(-c5ccco5)nn34)CC2)cc1
5.98 | < 5.30 | 7.62 | < 5.30 | 7.09 |  |  | Cn1cc2c(nc(NC(=O)NC3CCN(Cc4ccc(F)cc4)CC3)n3nc(-c4ccco4)nc23)n1
 |  |  |  |  |  | 8000 µg/mL | C#CCN1CCC(NC(=O)Nc2nc3nn(C)cc3c3nc(-c4ccco4)nn23)CC1.Cl
6.74 | 5.73 | 8.17 | 5.76 | 7.64 |  |  | Cn1cc2c(nc(NC(=O)NC3CCN(C(=O)NCCc4ccccc4)CC3)n3nc(-c4ccco4)nc23)n1
6.20 | < 5.30 | 7.98 | 5.49 | 7.47 |  |  | COc1ccc(CNC(=O)N2CCC(NC(=O)Nc3nc4nn(C)cc4c4nc(-c5ccco5)nn34)CC2)cc1
6.39 | 5.49 | 8.31 | 5.98 | 7.82 |  |  | Cn1cc2c(nc(NC(=O)NC3CCN(C(=O)NCc4ccc(F)cc4)CC3)n3nc(-c4ccco4)nc23)n1
5.55 | 5.92 | 7.15 | < 5.30 | 6.52 |  |  | CCCN1CCC(NC(=O)Nc2nc3nn(C)cc3c3nc(-c4ccco4)nn23)CC1
5.88 | < 5.30 | 8.01 | < 5.30 | 7.47 |  |  | CC(C)NC(=O)N1CCC(NC(=O)Nc2nc3nn(C)cc3c3nc(-c4ccco4)nn23)CC1
6.40 | 5.55 | 8.41 | 5.67 | 7.92 |  |  | Cc1ccc(CNC(=O)N2CCC(NC(=O)Nc3nc4nn(C)cc4c4nc(-c5ccco5)nn34)CC2)cc1
5.94 | < 5.30 | 7.88 | < 5.30 | 7.35 | 87 |  | COc1ccc(CN2CCC(NC(=O)Nc3nc4nn(C)cc4c4nc(-c5ccco5)nn34)CC2)cc1
 |  |  |  |  |  | 8000 µg/mL | Cl.Cn1cc2c(nc(NC(=O)NC3CCN(Cc4ccc(F)cc4)CC3)n3nc(-c4ccco4)nc23)n1
